Experimental data reported in ChEMBL document CHEMBL3286242, “Design, synthesis and biological evaluation of arylcinnamide hybrid derivatives as novel anticancer agents” (Eur J Med Chem, 2014).
Activity calls are given as the source filed them. The rule behind the calls is not given here.

Key:
HeLa [1] = assay: Cytotoxicity against human HeLa cells assessed as growth inhibition after 72 hrs by MTT assay; assay type: functional, cell-based
HT-29 = assay: Cytotoxicity against human HT-29 cells assessed as growth inhibition after 72 hrs by MTT assay; assay type: functional, cell-based; conditions: HT-29, 72 h
LoVo = assay: Cytotoxicity against human LoVo cells assessed as growth inhibition after 72 hrs by MTT assay; assay type: functional, cell-based
CCRF-CEM = assay: Cytotoxicity against human CEM cells assessed as growth inhibition after 72 hrs by MTT assay; assay type: functional, cell-based
Jurkat = assay: Cytotoxicity against human Jurkat cells assessed as growth inhibition after 72 hrs by MTT assay; assay type: functional, cell-based
PBMC = assay: Cytotoxicity against human resting PBMC assessed as growth inhibition after 72 hrs by MTT assay; assay type: cell-based
In short: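 Healthy-donor PBMC from Lymphoprep gradient, rested overnight in RPMI-1640/10% FBS; non-adherent cells at 5 × 10^5 cells/mL without PHA, treated 72 h with varying concentrations; viability by MTT; IC50 mean ± SEM, three separate experiments.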

[2] = Selectivity ratio of IC50 for human resting PBMC to IC50 for human Jurkat cells; assay type: ADME, cell-based; conditions: resting PBMC versus Jurkat cells, read-out: Ratio IC50
[3] = Selectivity ratio of IC50 for human resting PBMC to IC50 for human CEM cells; assay type: ADME, cell-based, CCRF-CEM; conditions: resting PBMC versus CEM cells, read-out: Ratio IC50
[4] = Cytotoxicity against human LoVo/DX cells assessed as growth inhibition after 72 hrs by MTT assay; assay type: functional, cell-based
Tubulin (Bos taurus) = Tubulin (Bos taurus) (UniProt Q6B856+Q862L2+Q862F3); assay: Inhibition of bovine brain tubulin polymerization at 20 uM by turbidimetry
In short: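 Purified bovine brain tubulin (10 μM) preincubated with compound in glutamate buffer at 30 °C, cooled to 0 °C, GTP added, then warmed to 30 °C in cuvettes; assembly followed turbidimetrically; concentrations up to 20 μM.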

HeLa [5] = assay: Induction of apoptosis in human HeLa cells assessed as increase in Bid protein expression at 1 uM after 24 hrs by Western blotting analysis; assay type: functional, cell-based
HeLa [6] = assay: Induction of apoptosis in human HeLa cells assessed as increase in Bak protein expression at 1 to 2.5 uM after 24 to 48 hrs by Western blotting analysis; assay type: functional, cell-based
Tubulin (Homo sapiens) = Tubulin (Homo sapiens) (UniProt P68371+Q9H4B7+P0DPH7+P68366+Q13509+Q71U36+P04350+Q3ZCM7+P07437+P68363+Q9BQE3+Q6PEY2+Q13885+Q9BVA1+Q9BUF5); assay: Inhibition of tubulin polymerization in human HeLa cells assessed as microtubule disruption at 2.5 to 5 uM after 24 hrs by immunofluorescence microscopy relative to untreated control; assay type: cell-based
In short: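 HeLa cells exposed 24 h to 2.5 or 5.0 μM versus untreated; fixed in cold 4% formaldehyde 15 min, stained with anti-β-tubulin monoclonal (1:1000) and Alexa secondary (1:2000), DAPI counterstain; imaged by confocal microscopy at 20×.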

HeLa [7] = assay: Cell cycle arrest in human HeLa cells assessed as accumulation at G2/M phase after 24 hrs by propidium iodide staining-based flow cytometry; assay type: functional
In short: (§1)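 HeLa cells in exponential growth (2.5 × 10^5) treated 24 h at various concentrations; ethanol-fixed (70%, ice-cold), lysed with RNase A/0.1% Triton X-100, PI-stained; DNA content by flow cytometry, phase percentages from DNA histograms.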

HeLa [8] = assay: Cell cycle arrest in human HeLa cells assessed as reduction in S phase after 24 hrs by propidium iodide staining-based flow cytometry; assay type: functional; in short: as §1
HeLa [9] = assay: Induction of apoptosis in human HeLa cells at 0.62 to 5 uM after 24 to 48 hrs by Annexin V/FITC staining-based flow cytometry; assay type: functional, cell-based
In short: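 HeLa cells treated 24 or 48 h at indicated concentrations, then stained with annexin-V-FITC plus PI; flow cytometry with 488 nm excitation, 525 and 585 nm emission; live, early/late apoptotic and necrotic populations distinguished; means of three independent experiments.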

HeLa [10] = assay: Induction of apoptosis in human HeLa cells assessed as cell viability at 2.5 uM after 48 hrs by MTT assay in presence of dithiothreitol; assay type: functional, cell-based
In short: (§2)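 HeLa cells exposed to 2.5 μM compound for 48 h with scavengers (NAC 100 μM, GSH 1 mM or DTT 1 mM, among others); viability by MTT; means ± SEM of four independent experiments, Student's t-test.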

HeLa [11] = assay: Induction of apoptosis in human HeLa cells assessed as caspase activation at 2.5 uM after 48 hrs in presence of pan-caspase inhibitor z-VAD.fmk; assay type: functional, cell-based
In short: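 HeLa cells given 2.5 μM compound for 48 h with or without 100 μM z-VAD.fmk pan-caspase inhibitor; viability measured; means ± SEM of three independent experiments, Student's t-test.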

HeLa [12] = assay: Induction of apoptosis in human HeLa cells assessed as caspase-3 activation at 1 to 2.5 uM by Western blotting analysis; assay type: functional, cell-based; conditions: TDE = time-dependent effect
In short: (§3)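 HeLa cells treated at indicated concentrations and times; washed in cold PBS, lysed 30 min at 0 °C, cleared at 15 000 × g; 20 μg protein resolved on 7.5–15% gradient SDS-PAGE, blotted to PVDF, primary antibodies 2 h room temperature, peroxidase secondary 60 min, ECL detection; β-actin reprobe for loading.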

HeLa [13] = assay: Induction of apoptosis in human HeLa cells assessed as PARP cleavage after 24 to 48 hrs by Western blotting analysis; assay type: functional, cell-based; in short: as §3
HeLa [14] = assay: Induction of apoptosis in human HeLa cells assessed as PARP cleavage at 1 to 2.5 uM by Western blotting analysis; assay type: functional, cell-based; conditions: TDE = time-dependent effect; in short: as §3
HeLa [15] = assay: Induction of apoptosis in human HeLa cells assessed as cell viability at 2.5 uM after 48 hrs by MTT assay in presence of N-acetylcysteine; assay type: functional, cell-based; in short: as §2
HeLa [16] = assay: Induction of apoptosis in human HeLa cells assessed as caspase-9 activation at 1 to 2.5 uM after 24 to 48 hrs by Western blotting analysis; assay type: functional, cell-based; in short: as §3
HeLa [17] = assay: Induction of apoptosis in human HeLa cells assessed as caspase-8 activation at 1 to 2.5 uM after 24 to 48 hrs by Western blotting analysis; assay type: functional, cell-based; in short: as §3
HeLa [18] = assay: Induction of apoptosis in human HeLa cells assessed as reduction in Mcl-1 protein expression at 2.5 uM after 48 hrs by Western blotting analysis; assay type: functional, cell-based; in short: as §3
HeLa [19] = assay: Induction of DNA damage in human HeLa cells assessed as increase in gammaH2A.X protein expression at 1 to 2.5 uM after 24 hrs by Western blotting analysis; assay type: functional, cell-based
HeLa [20] = assay: Induction of intracellular ROS generation in human HeLa cells after 1 to 6 hrs by H2DCFDA staining-based flow cytometry; assay type: functional, cell-based
In short: (§4)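 HeLa cells treated at various concentrations and times; ROS followed by flow cytometry with H2DCFDA or hydroethidine (HE, mainly superoxide).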

HeLa [21] = assay: Induction of intracellular ROS generation in human HeLa cells at 1 to 5 uM after 1 to 6 hrs by hydroethidine staining-based flow cytometry; assay type: functional, cell-based; in short: as §4
HeLa [22] = assay: Induction of apoptosis in human HeLa cells assessed as mitochondrial depolarization at 1 to 5 uM after 12 hrs by JC-1 staining-based flow cytometry; assay type: functional, cell-based

inhibition (Tubulin (Bos taurus)): inactive | inhibition (Tubulin (Homo sapiens)): inactive
SMILES: C=C(Br)C(=O)Nc1ccc(/C=C/C(=O)Nc2cc(OC)c(OC)c(OC)c2)cc1
IC50 (HeLa [1]): 490 nM | IC50 (HT-29): 3700 nM | IC50 (LoVo): 2100 nM | IC50 (CCRF-CEM): 25 nM | IC50 (Jurkat): 410 nM | IC50 (PBMC): 3500 nM | selectivity ratio [2]: 10 | selectivity ratio [3]: 10 | IC50 [4]: 1370 nM | Activity (HeLa [5]): inactive | Activity (HeLa [6]): inactive | Activity (HeLa [7]): Dose-dependent effect | Activity (HeLa [8]): Active | Activity (HeLa [9]): Active | Activity (HeLa [10]): inactive | Activity (HeLa [11]): inactive | Activity (HeLa [12]): tde | Activity (HeLa [13]): Dose-dependent effect | Activity (HeLa [14]): tde | Activity (HeLa [15]): inactive | Activity (HeLa [16]): inactive | Activity (HeLa [17]): Active | Activity (HeLa [18]): Active | Activity (HeLa [19]): Active | Activity (HeLa [20]): Dose-dependent effect | Activity (HeLa [21]): inactive | Activity (HeLa [22]): Active
